# According to ChEMBL document CHEMBL4513216, “Probing the Open Global Health Chemical Diversity Library for Multistage-Active Starting Points for Next-Generation Antimalarials” (ACS Infect Dis, 2020):
# Experiment: Toxicity liver stage against HepG2, at 10uM
# Assay type: cell-based
# Design: test concentration 10 uM, cell line HepG2-A16-CD81EGFP
# Conditions: human, HepG2-A16-CD81EGFP cells; read-out: INHIBITION
# Summary of the method: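 Uninfected HepG2-A16-CD81EGFP cells, 3 × 10^3 per well, 1536-well, plated on prespotted compound at 10 μM final, parasite-free screening media added to match infected plates; puromycin 10 μM positive, DMSO 0.5% negative; run in parallel with 48 h PbLuc assay at 37 °C, 5% CO2; viability by CellTiter-Glo luminescence, normalized to controls.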
row,Compound,cytotoxicity at 10 µM
1,O=C(NCCc1nncn1C1CC1)C1SCCc2ccccc21 (stereo unspecified),2.48%
2,CCC(NC1Cc2ccccc2C1)c1ccc(S(C)(=O)=O)cc1 (stereo unspecified),-2.02%
3,CC(=O)Nc1ccc(CN2CCc3[nH]cnc3C2c2ccc(C)o2)cc1 (stereo unspecified),4.93%
4,CCC(=O)N(C)C1CCN(Cc2ncc(C)c(OC)c2C)CC1,-9.86%
5,CCn1ncc2c1CCCC2NCc1cccc2c1OCCCO2 (stereo unspecified),-13.4%
6,COCCN1CCC2(C1)CN(c1ncccn1)C2,10.7%
7,CO[C@@H]1CCN(c2ncc(F)cn2)[C@@H]2CN(CC3CC3)C[C@@H]21,12.3%
8,COCCOCCCNC(=O)c1cc(Cl)cc2cccnc12,32.6%
9,Cc1nnc(CN(Cc2ccc3c(c2)OCO3)C2CCCCC2)o1,-6.14%
10,Nc1nc2c(c(NC3CCCC3)n1)CCN(C(=O)C1CCOC1)CC2 (stereo unspecified),-129%
11,CNC(=O)[C@H]1CC[C@@H]2[C@@H](CCN2c2ncccn2)O1,6.25%
12,CC(C)(C)c1n[nH]c(C2CN(C(=O)CCC3CC3)CCO2)n1 (stereo unspecified),-12.7%
13,Cc1ccc(C(CNC(=O)Cc2nc3ncccn3n2)N(C)C)cc1 (stereo unspecified),-1.64%
14,Cc1cccc(CN2CCOCC2c2[nH]ncc2C)n1 (stereo unspecified),6.91%
15,COCCN1C[C@@H]2OCCN(c3ccnc(N(C)C)n3)[C@@H]2C1,-118%
16,Cc1ccc(C(=O)N2Cc3ccccc3C2)cc1N1CCNC1=O,-13.9%
17,Cn1ccnc1CN1CCN(c2ccc(C#N)cc2F)CC1,-2.06%
18,CN(Cc1ccccc1)S(=O)(=O)N1C[C@@H](C(=O)O)[C@H](C2CC2)C1,-150%
19,CCOC(=O)Cc1csc(NC(=O)c2cc(=O)c(OC)c[nH]2)n1,-43.8%

row,Compound,cytotoxicity at 10 µM
1,O=C(O)c1cc2c(nc1O)CC(c1cccc(Cl)c1)CC2=O (stereo unspecified),9.56%
2,CN(C(=O)COC1CCCC1)C1CCN(CC2CCOC2)CC1 (stereo unspecified),-9.98%
3,NC(=O)C1CCN(c2cncc(-n3cccn3)n2)CC1,12.5%
4,CC(C)C(=O)N1CCC2(CC1)COCCN2Cc1ccc(F)cc1,-60.9%
5,Cn1ccnc1CN1CCc2c(COCC3CC3)nn(C)c2C1,8.68%
6,CCN1CCN(CCNC(=O)c2ccn(-c3ccc(F)cc3)n2)CC1,-26.2%
7,CCn1cc(C(=O)N2CCCN(c3cccnn3)CC2)c2ccccc21,-0.418%
8,C=C1C(C)(C)[C@@H]2CC[C@]1(C(=O)N1CCC(Cn3cc(CO)nn3)CC1)C2,-6.01%
9,COC(=O)N1CCC2(CC1)N=C(CCC(C)C)NC2=O,-2.77%
10,O=C(c1cccnc1-n1cncn1)N1CCN(C2CCCC2)CC1,8.7%
11,O=C(c1ccnnc1)N1CCc2ncnc(C3CCOC3)c2CC1 (stereo unspecified),-77.5%
12,Cc1ccc(NCC2(O)CCNCC2)cc1C,2.27%
13,O=C1NC2(Cc3ccccc31)CN(CC1CCCC1)C2,7.58%
14,COCC(=O)NC[C@]12COC[C@H]1CN(c1ncc(F)cn1)C2,-143%
15,Cc1nc(CO[C@H]2CN(C(=O)c3cnoc3C)[C@@H]3COC[C@H]23)cs1,-107%
16,Cc1cc(C)n(CC2CCCN2C(=O)c2cnccn2)n1 (stereo unspecified),6.41%
17,COc1ccc(CN2CCCn3cncc3C2)cc1Cn1cncn1,5.63%
18,Cc1noc(-c2ccc(N3CCC(C(=O)N4CCCC4)CC3)nc2)n1,6.5%
19,Cc1cc(C)nc(C2CCCN2S(=O)(=O)N2CCOCC2)n1 (stereo unspecified),0.55%

row,Compound,cytotoxicity at 10 µM
1,CC(=O)N1CC[C@H](c2nc3cc(C)ccc3o2)C1,-4.13%
2,O=C(CCNc1ncccn1)NCCc1ccn(-c2ccccc2)n1,0.914%
3,O=S(=O)(c1ccccc1Cl)N1CCCC(c2ncc[nH]2)C1 (stereo unspecified),5.48%
4,CC(C)c1nccn1C(C)C(=O)N1CCN(c2ccccc2Cl)CC1 (stereo unspecified),3.54%
5,CC(C)c1nn(C)c(N2CCOCC2)c1CNCc1cscn1,-3.83%
6,CC(C)(C)CCCC(=O)Nc1ccnn1C1CCS(=O)(=O)C1 (stereo unspecified),-9.92%
7,COCC1c2c(cnn2CC2CCOCC2)CCN1Cc1ccoc1 (stereo unspecified),-20%
8,O=C(NC1CC1)N1CCc2ccc(=O)n(CC3CC3)c2CC1,-4.63%
9,Cc1ccccc1OC1CCN(CC(=O)Nc2cnn(C)c2C)CC1,-8.09%
10,C[S+]([O-])c1nncn1CCCc1ccc(Cl)cc1 (stereo unspecified),-8.64%
11,O=C(Cc1cccc(O)c1)N1CCCC(OCc2cccnc2)C1 (stereo unspecified),1.5%
12,COc1cccc(Cl)c1-c1cc(CN)ccc1F,-5.3%
13,COc1ccc(C(C(=O)O)N2CCN(C3CCCC3)CC2)cc1OC (stereo unspecified),-17.1%
14,Cn1ccnc1CN1CCN(CC(O)c2ccccc2)CC1 (stereo unspecified),-11.4%
15,CC(C)CCN1N=C(C(=O)N2CCCCCC2)S(=O)(=O)c2ccccc21,11.8%
16,CN1CCN(CCCN(C)S(=O)(=O)CC2CCCCC2)CC1,-10.1%
17,Cn1ccc(C(=O)N2CCCC(c3cc4cccnc4c(O)n3)C2)n1 (stereo unspecified),4.53%
18,CN1CCC(N[C@@H]2CO[C@H](CNC(=O)Nc3ccccc3)[C@H]2O)CC1,6.31%
